Publication PMC12011195 (ACS chemical biology, 2024)

How the values were obtained:
[1] = tested on: FXN expression in patient-derived cells; settings: wide array of patient-derived cells; cited from earlier work
[2] = tested on: FXN mRNA in GM15850 cells; test: Co-treatment of SynGRs with BET-binding ligands, FXN mRNA in GM15850 cells; assay type: cell-based, human; settings: SynGR1 1 h, then ligand 0.5 μM for 23 h
How it was run: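 Patient-derived GM15850 lymphoblasts in RPMI with 15% FBS; compounds dissolved in DMSO. Test compound (1 mM stock, increasing concentrations) added for 1 h, then pan-BET, BD1- or BD2-selective BET ligand at 0.5 μM for 23 h. RNA purified with DNase treatment; cDNA from 400 ng RNA; SYBR qPCR on 100 ng cDNA with FXN and TBP primers; normalised to 0.1% DMSO control.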

Row | Compound | FXN protein levels [1] | effect of co-treatment with BET ligand on FXN expression activity of SynGR1 [2]
1 | Cc1sc2c(c1C)C(c1ccc(Cl)cc1)=N[C@@H](CC(=O)NCCOCCOCCOCCOCCOCCOCCC(=O)NCCCN(C)CCCNC(=O)CCNC(=O)c1nc(NC(=O)CCNC(=O)c3cc(NC(=O)c4nc(NC(=O)CCNC(=O)c5cc(NC(=O)c6nccn6C)cn5C)cn4C)cn3C)cn1C)c1nnc(C)n1-2 [SynGR1] | restoring FXN protein levels | 
2 | COCc1nc2cnc3cc(-c4c(C)noc4C)c(OC[C@H]4CCNC4)cc3c2n1[C@H](C)c1ccccc1 [GSK778] |  | further stimulated the activity
